Measured values as given in ChEMBL document CHEMBL3046406, “Herbicidal potential of ophiobolins produced by Drechslera gigantea” (2006).
Calls of active or inactive are those of the source. No cut-off for these calls is given here.

What follows are compounds tested on Digitaria sanguinalis (assay: Herbicidal activity against Digitaria sanguinalis (hairy crabgrass) assessed as diameter of leaf necrosis at 50 ug/ml measured after 2 days post compound treatment by leaf puncture assay).
Format: functional
Outline: (§1)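 Detached leaf segments (about 5 cm) from young greenhouse-grown plants, each with a superficial puncture lesion (0.5 mm) made by glass capillary. Compound dissolved in DMSO, diluted with distilled water (final DMSO 2%), 8 µL droplet applied. Segments held on moist filter paper at 25 °C under continuous fluorescent light (10000 lux). DMSO droplets as control. Necrosis scored visually on a 0–3 scale at day 2.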

SMILES | Activity
CC(C)=C[C@H]1C[C@H](C)[C@]2(CC[C@]3(C)C[C@@H]4C(C)=CC(=O)[C@H]4/C(CO)=C\C[C@H]32)O1 | inactive

The compounds below were run on Avena sterilis subsp. ludoviciana (assay: Herbicidal activity against Avena sterilis subsp. ludoviciana assessed as diameter of leaf necrosis at 100 ug/ml measured after 2 days post compound treatment by leaf puncture assay).
Format: functional
Outline: as §1

SMILES | Activity
CC(C)=C[C@H]1C[C@H](C)[C@]2(CC[C@]3(C)C[C@@H]4C(C)=CC(=O)[C@H]4/C(CO)=C\C[C@H]32)O1 | inactive

What follows are compounds tested on Diplotaxis erucoides (assay: Herbicidal activity against Diplotaxis erucoides assessed as diameter of leaf necrosis at 250 ug/ml measured after 2 days post compound treatment by leaf puncture assay).
Format: functional
Outline: as §1

SMILES | Activity
CC(C)=C[C@H]1C[C@H](C)[C@]2(CC[C@]3(C)C[C@@H]4C(C)=CC(=O)[C@H]4/C(CO)=C\C[C@H]32)O1 | inactive

These compounds were tested on Oloptum miliaceum (assay: Herbicidal activity against Piptatherum miliaceum assessed as diameter of leaf necrosis at 50 ug/ml measured after 2 days post compound treatment by leaf puncture assay).
Format: functional
Outline: as §1

SMILES | Activity
CC(C)=C[C@H]1C[C@H](C)[C@]2(CC[C@]3(C)C[C@@H]4C(C)=CC(=O)[C@H]4/C(CO)=C\C[C@H]32)O1 | inactive

Each compound was assayed on Setaria viridis (assay: Herbicidal activity against Setaria viridis assessed as diameter of leaf necrosis at 250 ug/ml measured after 2 days post compound treatment by leaf puncture assay).
Format: functional
Outline: as §1

SMILES | Activity
CC(C)=C[C@H]1C[C@H](C)[C@]2(CC[C@]3(C)C[C@@H]4C(C)=CC(=O)[C@H]4/C(CO)=C\C[C@H]32)O1 | inactive

What follows are compounds tested on Avena sterilis subsp. ludoviciana (assay: Herbicidal activity against Avena sterilis subsp. ludoviciana assessed as diameter of leaf necrosis at 50 ug/ml measured after 2 days post compound treatment by leaf puncture assay).
Format: functional
Outline: as §1

SMILES | Activity
CC(C)=C[C@H]1C[C@H](C)[C@]2(CC[C@]3(C)C[C@@H]4C(C)=CC(=O)[C@H]4/C(CO)=C\C[C@H]32)O1 | inactive

These compounds were tested on Bromus sterilis (assay: Herbicidal activity against Bromus sterilis assessed as diameter of leaf necrosis at 100 ug/ml measured after 2 days post compound treatment by leaf puncture assay).
Format: functional
Outline: as §1

SMILES | Activity
CC(C)=C[C@H]1C[C@H](C)[C@]2(CC[C@]3(C)C[C@@H]4C(C)=CC(=O)[C@H]4/C(CO)=C\C[C@H]32)O1 | inactive

What follows are compounds tested on Cynodon dactylon (assay: Herbicidal activity against Cynodon dactylon assessed as diameter of leaf necrosis at 50 ug/ml measured after 2 days post compound treatment by leaf puncture assay).
Format: functional
Outline: as §1

SMILES | Activity
CC(C)=C[C@H]1C[C@H](C)[C@]2(CC[C@]3(C)C[C@@H]4C(C)=CC(=O)[C@H]4/C(CO)=C\C[C@H]32)O1 | inactive

Each compound was assayed on Avena sterilis subsp. ludoviciana (assay: Herbicidal activity against Avena sterilis subsp. ludoviciana assessed as diameter of leaf necrosis at 250 ug/ml measured after 2 days post compound treatment by leaf puncture assay).
Format: functional
Outline: as §1

SMILES | Activity
CC(C)=C[C@H]1C[C@H](C)[C@]2(CC[C@]3(C)C[C@@H]4C(C)=CC(=O)[C@H]4/C(CO)=C\C[C@H]32)O1 | inactive

The compounds below were run on Sonchus oleraceus (assay: Herbicidal activity against Sonchus oleraceus assessed as diameter of leaf necrosis at 50 ug/ml measured after 2 days post-compound treatment by leaf puncture assay).
Format: functional
Outline: as §1

SMILES | Activity
CC(C)=C[C@H]1C[C@H](C)[C@]2(CC[C@]3(C)C[C@@H]4C(C)=CC(=O)[C@H]4/C(CO)=C\C[C@H]32)O1 | inactive

What follows are compounds tested on Convolvulus arvensis (assay: Herbicidal activity against Convolvulus arvensis assessed as diameter of leaf necrosis at 250 ug/ml measured after 2 days post compound treatment by leaf puncture assay).
Format: functional
Outline: as §1

SMILES | Activity
CC(C)=C[C@H]1C[C@H](C)[C@]2(CC[C@]3(C)C[C@@H]4C(C)=CC(=O)[C@H]4/C(CO)=C\C[C@H]32)O1 | inactive

What follows are compounds tested on Setaria viridis (assay: Herbicidal activity against Setaria viridis assessed as diameter of leaf necrosis at 50 ug/ml measured after 2 days post compound treatment by leaf puncture assay).
Format: functional
Outline: as §1

SMILES | Activity
CC(C)=C[C@H]1C[C@H](C)[C@]2(CC[C@]3(C)C[C@@H]4C(C)=CC(=O)[C@H]4/C(CO)=C\C[C@H]32)O1 | inactive

Each compound was assayed on Phalaris canariensis (assay: Herbicidal activity against Phalaris canariensis assessed as diameter of leaf necrosis at 100 ug/ml measured after 2 days post compound treatment by leaf puncture assay).
Format: functional
Outline: as §1

SMILES | Activity
CC(C)=C[C@H]1C[C@H](C)[C@]2(CC[C@]3(C)C[C@@H]4C(C)=CC(=O)[C@H]4/C(CO)=C\C[C@H]32)O1 | inactive

What follows are compounds tested on Bromus sterilis (assay: Herbicidal activity against Bromus sterilis assessed as diameter of leaf necrosis at 50 ug/ml measured after 2 days post compound treatment by leaf puncture assay).
Format: functional
Outline: as §1

SMILES | Activity
CC(C)=C[C@H]1C[C@H](C)[C@]2(CC[C@]3(C)C[C@@H]4C(C)=CC(=O)[C@H]4/C(CO)=C\C[C@H]32)O1 | inactive

These compounds were tested on Echinochloa crus-galli (assay: Herbicidal activity against Echinochloa crus-galli (barnyard grass) assessed as diameter of leaf necrosis at 100 ug/ml measured after 2 days post compound treatment by leaf puncture assay).
Format: functional
Outline: as §1

SMILES | Activity
CC(C)=C[C@H]1C[C@H](C)[C@]2(CC[C@]3(C)C[C@@H]4C(C)=CC(=O)[C@H]4/C(CO)=C\C[C@H]32)O1 | inactive

Each compound was assayed on Oloptum miliaceum (assay: Herbicidal activity against Piptatherum miliaceum assessed as diameter of leaf necrosis at 100 ug/ml measured after 2 days post compound treatment by leaf puncture assay).
Format: functional
Outline: as §1

SMILES | Activity
CC(C)=C[C@H]1C[C@H](C)[C@]2(CC[C@]3(C)C[C@@H]4C(C)=CC(=O)[C@H]4/C(CO)=C\C[C@H]32)O1 | inactive

The compounds below were run on Digitaria sanguinalis (assay: Herbicidal activity against Digitaria sanguinalis (hairy crabgrass) assessed as diameter of leaf necrosis at 250 ug/ml measured after 2 days post compound treatment by leaf puncture assay).
Format: functional
Outline: as §1

SMILES | Activity
CC(C)=C[C@H]1C[C@H](C)[C@]2(CC[C@]3(C)C[C@@H]4C(C)=CC(=O)[C@H]4/C(CO)=C\C[C@H]32)O1 | inactive

What follows are compounds tested on Chenopodium album (assay: Herbicidal activity against Chenopodium album assessed as diameter of leaf necrosis at 50 ug/ml measured after 2 days post compound treatment by leaf puncture assay).
Format: functional
Outline: as §1

SMILES | Activity
CC(C)=C[C@H]1C[C@H](C)[C@]2(CC[C@]3(C)C[C@@H]4C(C)=CC(=O)[C@H]4/C(CO)=C\C[C@H]32)O1 | inactive

The compounds below were run on Diplotaxis erucoides (assay: Herbicidal activity against Diplotaxis erucoides assessed as diameter of leaf necrosis at 100 ug/ml measured after 2 days post compound treatment by leaf puncture assay).
Format: functional
Outline: as §1

SMILES | Activity
CC(C)=C[C@H]1C[C@H](C)[C@]2(CC[C@]3(C)C[C@@H]4C(C)=CC(=O)[C@H]4/C(CO)=C\C[C@H]32)O1 | inactive

The compounds below were run on Amaranthus retroflexus (assay: Herbicidal activity against Amaranthus retroflexus assessed as diameter of leaf necrosis at 50 ug/ml measured after 2 days post compound treatment by leaf puncture assay).
Format: functional
Outline: as §1

SMILES | Activity
CC(C)=C[C@H]1C[C@H](C)[C@]2(CC[C@]3(C)C[C@@H]4C(C)=CC(=O)[C@H]4/C(CO)=C\C[C@H]32)O1 | inactive
